Reference: ChEMBL document CHEMBL1140881, “Discovery of 13-oxa prostaglandin analogs as antiglaucoma agents: synthesis and biological activity” (Bioorg Med Chem, 2009)
One block for each compound: values may come before it. Calls of active or inactive are those of the source. The rule behind the calls is not given here.

What was measured:
Oryctolagus cuniculus [1] = organism: Oryctolagus cuniculus; experiment: Effect on ocular irritation in New Zealand albino rabbit assessed as incidence of conjunctival swelling at 1 ug after 1 to 5 hrs; assay type: functional, Conjunctiva
Procedure, shortened: (§1)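 Topical single 30 µL drop into both eyes of each of five rabbits, doses 0.03–100 µg. Vehicle was trimethamine/boric acid buffer with 4.6% mannitol, HCO-40, 0.01% EDTA and 0.01% benzalkonium chloride, pH 7.4. Eyes were scored at 1, 2, 3 and 5 h. The percent of eyes scoring +2 or greater, pooled across all time points, is reported as study % incidence. Qualitative, with no statistics.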

Oryctolagus cuniculus [2] = organism: Oryctolagus cuniculus; experiment: Effect on ocular irritation in New Zealand albino rabbit assessed as incidence of conjunctival hyperemia at 1 ug after 1 to 5 hrs; assay type: functional, Conjunctiva; procedure, shortened: as §1
[3] = biological target: Prostaglandin F2-alpha receptor (Mus musculus, UniProt P43117); experiment: Agonist activity at FP receptor in Swiss mouse 3T3 cells assessed as [3H]-IP accumulation by scintillation counting; assay type: functional, cell-based
Sequence of Prostaglandin F2-alpha receptor (Mus musculus, UniProt P43117) (P43117 whole entry): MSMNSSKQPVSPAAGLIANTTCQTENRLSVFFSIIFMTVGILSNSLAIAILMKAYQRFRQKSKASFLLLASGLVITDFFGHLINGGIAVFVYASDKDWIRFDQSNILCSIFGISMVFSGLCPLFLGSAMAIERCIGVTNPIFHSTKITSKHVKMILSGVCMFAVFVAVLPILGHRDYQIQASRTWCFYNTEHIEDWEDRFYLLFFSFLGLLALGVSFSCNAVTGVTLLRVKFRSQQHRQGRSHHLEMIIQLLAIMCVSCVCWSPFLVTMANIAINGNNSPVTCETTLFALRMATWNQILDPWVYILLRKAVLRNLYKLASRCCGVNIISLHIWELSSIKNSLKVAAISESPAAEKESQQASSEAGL
Procedure, shortened: (§2)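 Swiss 3T3 mouse fibroblasts carry an endogenous FP receptor. They were rinsed in DMEM/F-12 with 10 mM LiCl, then exposed to agonist or vehicle in that medium for 60 min at 37 °C. The reaction was stopped with ice-cold 0.1 M formic acid. Total [3H]-IPs were eluted with ammonium formate in formic acid and counted by scintillation. EC50 and Emax came from nonlinear fits of concentration-response curves pooled from several experiments.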

[4] = biological target: Prostaglandin F2-alpha receptor (Mus musculus) (UniProt P43117); experiment: Agonist activity at FP receptor in Swiss mouse 3T3 cells assessed as [3H]-IP accumulation by scintillation counting relative to control; assay type: functional, cell-based; procedure, shortened: as §2
Sequence of Prostaglandin F2-alpha receptor (Mus musculus) (P43117 whole entry): as above

Oryctolagus cuniculus [5] = organism: Oryctolagus cuniculus; experiment: Effect on ocular irritation in New Zealand albino rabbit assessed as incidence of conjunctival hyperemia at 1.8 ug after 1 to 5 hrs; assay type: functional, Conjunctiva; procedure, shortened: as §1
Oryctolagus cuniculus [6] = organism: Oryctolagus cuniculus; experiment: Effect on ocular irritation in New Zealand albino rabbit assessed as incidence of ocular discharge 1.8 ug after 1 to 5 hrs; assay type: functional, Eye; procedure, shortened: as §1
Oryctolagus cuniculus [7] = organism: Oryctolagus cuniculus; experiment: Effect on ocular irritation in New Zealand albino rabbit assessed as incidence of conjunctival swelling 1.8 ug after 1 to 5 hrs; assay type: functional, Conjunctiva; procedure, shortened: as §1
[8] = biological target: Prostaglandin F2-alpha receptor (Bos taurus, UniProt P37289); experiment: Displacement of [3H]PGF2 alpha from FP receptor in bovine corpus luteum membrane; assay type: cell membranes
Sequence of Prostaglandin F2-alpha receptor (Bos taurus, UniProt P37289) (P37289 whole entry): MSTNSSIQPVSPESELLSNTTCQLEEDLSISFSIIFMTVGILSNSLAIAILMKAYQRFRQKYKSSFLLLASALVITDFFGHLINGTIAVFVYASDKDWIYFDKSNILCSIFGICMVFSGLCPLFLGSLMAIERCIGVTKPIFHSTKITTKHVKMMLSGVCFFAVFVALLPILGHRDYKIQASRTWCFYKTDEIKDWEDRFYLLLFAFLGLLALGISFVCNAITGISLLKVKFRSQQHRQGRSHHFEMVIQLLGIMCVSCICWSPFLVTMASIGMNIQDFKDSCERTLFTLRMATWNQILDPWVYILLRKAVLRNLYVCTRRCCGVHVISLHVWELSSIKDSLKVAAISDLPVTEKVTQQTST
Procedure, shortened: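 Nonspecific binding was set with 10 µM unlabeled PGF2α or cloprostenol. Bound and free ligand were separated by vacuum filtration on PEI-soaked GF/B filters and counted. Ki came from nonlinear fitting across several experiments.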

Oryctolagus cuniculus [9] = organism: Oryctolagus cuniculus; experiment: Effect on ocular irritation in New Zealand albino rabbit assessed as incidence of conjunctival hyperemia at 0.3 ug after 1 to 5 hrs; assay type: functional, Conjunctiva; procedure, shortened: as §1
Oryctolagus cuniculus [10] = organism: Oryctolagus cuniculus; experiment: Effect on ocular irritation in New Zealand albino rabbit assessed as incidence of ocular discharge at 1 ug after 1 to 5 hrs; assay type: functional, organism-based, Eye; procedure, shortened: as §1
Oryctolagus cuniculus [11] = organism: Oryctolagus cuniculus; experiment: Effect on ocular irritation in New Zealand albino rabbit assessed as incidence of conjunctival swelling at 3 ug after 1 to 5 hrs; assay type: functional, Conjunctiva; procedure, shortened: as §1
Oryctolagus cuniculus [12] = organism: Oryctolagus cuniculus; experiment: Effect on ocular irritation in New Zealand albino rabbit assessed as incidence of conjunctival swelling at 0.03 ug after 1 to 5 hrs; assay type: functional, Conjunctiva; procedure, shortened: as §1
Oryctolagus cuniculus [13] = organism: Oryctolagus cuniculus; experiment: Effect on ocular irritation in New Zealand albino rabbit assessed as incidence of conjunctival hyperemia at 3 ug after 1 to 5 hrs; assay type: functional, Conjunctiva; procedure, shortened: as §1
Oryctolagus cuniculus [14] = organism: Oryctolagus cuniculus; experiment: Effect on ocular irritation in New Zealand albino rabbit assessed as incidence of conjunctival swelling at 10 ug after 1 to 5 hrs; assay type: functional, Conjunctiva; procedure, shortened: as §1
Oryctolagus cuniculus [15] = organism: Oryctolagus cuniculus; experiment: Effect on ocular irritation in New Zealand albino rabbit assessed as incidence of conjunctival hyperemia at 10 ug after 1 to 5 hrs; assay type: functional, Conjunctiva; procedure, shortened: as §1
Oryctolagus cuniculus [16] = organism: Oryctolagus cuniculus; experiment: Effect on ocular irritation in New Zealand albino rabbit assessed as incidence of ocular discharge at 0.1 ug after 1 to 5 hrs; assay type: functional, Eye; procedure, shortened: as §1
Macaca fascicularis [17] = organism: Macaca fascicularis; experiment: Induction of miosis in monkey; conditions: cynomolgus monkey, in vivo
Felis catus [18] = organism: Felis catus; experiment: Acute […] response in normotensive cat assessed as AUC (1 to 5 hrs) at 1 ug; assay type: functional
Procedure, shortened: (§3)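 Conscious cats held in cat bags under uniform room lighting. Horizontal pupil diameter read with a hand-held micrometer, then again at 0.5, 1, 1.5, 2, 2.5, 3, 4 and 5 h after topical dosing. The AUC of pupil diameter change versus time over 1–5 h was computed from group averages. Ranking is qualitative, with no statistics.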

Oryctolagus cuniculus [19] = organism: Oryctolagus cuniculus; experiment: Effect on ocular irritation in New Zealand albino rabbit assessed as incidence of ocular discharge at 10 ug after 1 to 5 hrs; assay type: functional, Eye; procedure, shortened: as §1
Oryctolagus cuniculus [20] = organism: Oryctolagus cuniculus; experiment: Effect on ocular irritation in New Zealand albino rabbit assessed as incidence of conjunctival swelling at 0.1 ug after 1 to 5 hrs; assay type: functional, Conjunctiva; procedure, shortened: as §1
Macaca fascicularis [21] = organism: Macaca fascicularis; experiment: Toxicity in monkey assessed as drug tolerance; conditions: cynomolgus monkey, in vivo
Felis catus [22] = organism: Felis catus; experiment: Acute […] response in normotensive cat assessed as AUC (1 to 5 hrs) at 0.3 ug; assay type: functional; procedure, shortened: as §3
Oryctolagus cuniculus [23] = organism: Oryctolagus cuniculus; experiment: Effect on ocular irritation in New Zealand albino rabbit assessed as incidence of conjunctival swelling at 0.3 ug after 1 to 5 hrs; assay type: functional, Conjunctiva; procedure, shortened: as §1
Oryctolagus cuniculus [24] = organism: Oryctolagus cuniculus; experiment: Effect on ocular irritation in New Zealand albino rabbit assessed as incidence of conjunctival swelling at 30 ug after 1 to 5 hrs; assay type: functional, Conjunctiva; procedure, shortened: as §1
Oryctolagus cuniculus [25] = organism: Oryctolagus cuniculus; experiment: Effect on ocular irritation in New Zealand albino rabbit assessed as incidence of conjunctival hyperemia at 0.1 ug after 1 to 5 hrs; assay type: functional, Conjunctiva; procedure, shortened: as §1
Oryctolagus cuniculus [26] = organism: Oryctolagus cuniculus; experiment: Effect on ocular irritation in New Zealand albino rabbit assessed as incidence of conjunctival hyperemia at 0.03 ug after 1 to 5 hrs; assay type: functional, Conjunctiva; procedure, shortened: as §1
Oryctolagus cuniculus [27] = organism: Oryctolagus cuniculus; experiment: Effect on ocular irritation in New Zealand albino rabbit assessed as incidence of ocular discharge at 0.3 ug after 1 to 5 hrs; assay type: functional, Eye; procedure, shortened: as §1
Oryctolagus cuniculus [28] = organism: Oryctolagus cuniculus; experiment: Effect on ocular irritation in New Zealand albino rabbit assessed as incidence of ocular discharge at 3 ug after 1 to 5 hrs; assay type: functional, Eye; procedure, shortened: as §1
Oryctolagus cuniculus [29] = organism: Oryctolagus cuniculus; experiment: Effect on ocular irritation in New Zealand albino rabbit assessed as incidence of ocular discharge at 0.03 ug after 1 to 5 hrs; assay type: functional, Eye; procedure, shortened: as §1
Felis catus [30] = organism: Felis catus; experiment: Acute […] response in normotensive cat assessed as AUC (1 to 5 hrs) at 0.1 ug; assay type: functional; procedure, shortened: as §3
Felis catus [31] = organism: Felis catus; experiment: Toxicity in normotensive cat assessed as discomfort; assay type: organism-based; conditions: in vivo
Macaca fascicularis [32] = organism: Macaca fascicularis; experiment: Inhibition of intraocular pressure in hypertensive monkey at 3 ug after first instillation; set-up: scale not given: the % may be the effect or the level left
Oryctolagus cuniculus [33] = organism: Oryctolagus cuniculus; experiment: Effect on ocular irritation in New Zealand albino rabbit assessed as incidence of ocular discharge at 30 ug after 1 to 5 hrs; assay type: functional, Eye; procedure, shortened: as §1
Macaca fascicularis [34] = organism: Macaca fascicularis; experiment: Inhibition of intraocular pressure in hypertensive monkey at 3 ug, bid after 4th dose measured after 16 hrs; set-up: scale not given: the % may be the effect or the level left
Macaca fascicularis [35] = organism: Macaca fascicularis; experiment: Inhibition of intraocular pressure in hypertensive monkey at 1 ug, bid; conditions: Eye
Felis catus [36] = organism: Felis catus; experiment: Toxicity in normotensive cat assessed as ocular irritation; assay type: organism-based, Eye; conditions: in vivo
Oryctolagus cuniculus [37] = organism: Oryctolagus cuniculus; experiment: Effect on ocular irritation in New Zealand albino rabbit assessed as incidence of conjunctival hyperemia at 30 ug after 1 to 5 hrs; assay type: functional, Conjunctiva; procedure, shortened: as §1
Macaca fascicularis [38] = organism: Macaca fascicularis; experiment: Inhibition of intraocular pressure in hypertensive monkey at 3 ug, bid after 5th dose; set-up: scale not given: the % may be the effect or the level left

EC50 [3]: 31.7 nM | Activity [4]: 85% | Ki [8]: 98 nM
Structure (SMILES): O=C(O)CCC/C=C\C[C@@H]1[C@@H](CC[C@@H](O)CCc2ccccc2)[C@H](O)C[C@@H]1O [LATANOPROST ACID]
Activity (Oryctolagus cuniculus [5]): 45% | Activity (Oryctolagus cuniculus [6]): 20% | Activity (Oryctolagus cuniculus [7]): 40%

Activity (Macaca fascicularis [17]): Not Active
Structure (SMILES): CC(C)OC(=O)CCC/C=C\C[C@@H]1[C@@H](OC[C@@H](O)CCc2cccc(C(F)(F)F)c2)[C@H](O)C[C@@H]1O
Activity (Oryctolagus cuniculus [9]): 8% | Activity (Oryctolagus cuniculus [10]): 5% | Activity (Oryctolagus cuniculus [11]): 8% | Activity (Oryctolagus cuniculus [12]): 23% | Activity (Oryctolagus cuniculus [13]): 25% | Activity (Oryctolagus cuniculus [14]): 35% | Activity (Oryctolagus cuniculus [15]): 23% | Activity (Oryctolagus cuniculus [1]): 30% | Activity (Oryctolagus cuniculus [16]): 3% | Activity (Felis catus [18]): 10.2 | Activity (Oryctolagus cuniculus [19]): 15% | Activity (Oryctolagus cuniculus [20]): 38% | Activity (Macaca fascicularis [21]): Not Active | Activity (Felis catus [22]): 6.57 | Activity (Oryctolagus cuniculus [23]): 25% | Activity (Oryctolagus cuniculus [24]): 45% | Activity (Oryctolagus cuniculus [2]): 13% | Activity (Oryctolagus cuniculus [25]): 13% | Activity (Oryctolagus cuniculus [26]): 13% | Activity (Oryctolagus cuniculus [27]): 3% | Activity (Oryctolagus cuniculus [28]): 0% | Activity (Oryctolagus cuniculus [29]): 5% | Activity (Felis catus [30]): 3.12 | Activity (Felis catus [31]): Non-toxic | Activity (Macaca fascicularis [32]): 22% | Activity (Oryctolagus cuniculus [33]): 0% | Activity (Macaca fascicularis [34]): 21% | Activity (Macaca fascicularis [35]): inactive | Activity (Felis catus [36]): Non-toxic | Activity (Oryctolagus cuniculus [37]): 73% | Activity (Macaca fascicularis [38]): 30%

EC50 [3]: 52.4 nM | Activity [4]: 62% | Ki [8]: 680 nM
Structure (SMILES): O=C(O)CCC/C=C\C[C@@H]1[C@@H](OC[C@@H](O)COc2cccc(Cl)c2)[C@H](O)C[C@@H]1O

EC50 [3]: 5.7 nM | Activity [4]: 82% | Ki [8]: 130 nM
Structure (SMILES): O=C(O)CCC/C=C\C[C@@H]1[C@@H](OC[C@H](O)CCc2cccc(C(F)(F)F)c2)[C@H](O)C[C@@H]1O

EC50 [3]: 294 nM | Activity [4]: 67% | Ki [8]: 120 nM
Structure (SMILES): O=C(O)CCC/C=C\C[C@@H]1[C@@H](OC[C@@H](O)COc2ccccc2)[C@H](O)C[C@@H]1O

More lines, now with the values behind:

Structure (SMILES): CCCCC[C@H](O)/C=C/[C@@H]1[C@@H](C/C=C\CCCC(=O)O)[C@@H](O)C[C@H]1O [DINOPROST]
Activity (Oryctolagus cuniculus [1]): 40% | Activity (Oryctolagus cuniculus [2]): 100%

Structure (SMILES): O=C(O)CCC/C=C\C[C@@H]1[C@@H](OC[C@H](O)COc2ccccc2)[C@H](O)C[C@@H]1O
EC50 [3]: 68.6 nM | Activity [4]: 67% | Ki [8]: 87 nM

Structure (SMILES): O=C(O)CCC/C=C\C[C@@H]1[C@@H](OC[C@@H](O)CCc2cccc(C(F)(F)F)c2)[C@H](O)C[C@@H]1O
EC50 [3]: 1.9 nM | Activity [4]: 78% | Ki [8]: 72 nM

Structure (SMILES): O=C(O)CCC/C=C\C[C@@H]1[C@@H](OC[C@H](O)COc2cccc(Cl)c2)[C@H](O)C[C@@H]1O
EC50 [3]: 62.2 nM | Activity [4]: 86% | Ki [8]: 140 nM
